{"source": "paper PMC3364105", "about": "(Nature Biotechnology, 2011)", "format_in_all_cases": "in vivo", "key": {"[1]": {"test_system": "sciatic nerve", "experiment": "Cy5-NP41 nerve labeling and localization in thy1-YFP transgenic mice", "details": "for nerve-to-muscle contrast / nerve labeling: injected into thy1-YFP transgenic mice"}, "[2]": {"test_system": "peripheral nerves", "details": "FAM-labeled peptide, intravenous, living mice; for background binding to surrounding nonneural tissue: 2–4 h after injection", "procedure,_shortened": "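Peptides were made as fluorescein-5(6)-carbonyl (FAM) conjugates on a C-terminal lysinamide. The control was a same-format peptide with the shared amino acids in random order. Each was given intravenously to living mice, and FAM fluorescence contrast between peripheral nerve and muscle was evaluated 2–4 h post-injection.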"}, "[3]": {"experiment": "Behavior, activity, weight and morbidity after injection", "details": "mice, injections of 75–300 nmoles"}, "[4]": {"experiment": "Biodistribution and urine metabolites after systemic administration", "details": "mice", "procedure,_shortened": "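Mice received 150 nmoles FAM- or Cy5-labeled test peptide intravenously. Organs were harvested and fluorescence uptake was evaluated. Urine was analysed by MALDI mass spectrometry to identify the major fluorescently labeled species. The control was an all-D-amino-acid FAM-labeled peptide.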"}}, "data": [{"compound": "CCN1/C(=C/C=C/C=C/C2=[N+](CCCCCC(=O)O)c3ccc(S(=O)(=O)O)cc3C2(C)C)C(C)(C)c2cc(S(=O)(=O)[O-])ccc21", "note": "[unconjugated Cy5, reference compound]", "values": [{"measurement": "nerve-to-muscle contrast / nerve labeling", "setting": "[1]", "result": "No nerve-to-muscle contrast was detected"}]}, {"compound": "AHHNSWKAKHHS [NP38]", "values": [{"measurement": "background binding to surrounding nonneural tissue", "setting": "[2]", "result": "high-background binding to the surrounding nonneural tissue"}]}, {"compound": "NTQTLAKAPEHT [NP41]", "values": [{"measurement": "nerve-to-muscle contrast", "setting": "[2]; evaluated 2–4 h after injection", "result": "best nerve to nonnerve contrast"}]}, {"compound": "TYTDWLNFWAWP [NP39]", "values": [{"measurement": "background binding to surrounding nonneural tissue", "setting": "[2]", "result": "high-background binding to the surrounding nonneural tissue"}]}, {"compound": "acetyl-SHSNTQTLAKAPEHTGC-(Cy5)-amide [Cy5-NP41]", "values": [{"measurement": "localization within nerve", "setting": "[1]; 3–5 µm cryosections of nerves from thy1-YFP animals", "result": "localized to the epineurium of the nerves with some labeling of the perineurium and endoneurium, but did not colocalize with either myelin or axons"}, {"measurement": "nerve-to-muscle contrast / nerve labeling", "setting": "[1]", "result": "precisely labeled nerves that expressed YFP"}, {"measurement": "change in behavior or activity", "setting": "[3]", "result": "no change in behavior or activity"}, {"measurement": "biodistribution of fluorescence", "setting": "[4]; intravenous, 150 nmoles, harvested organs", "result": "majority of the fluorescence accumulated in the kidney and was excreted into the urine"}, {"measurement": "state of peptide recovered in urine", "setting": "[4]; urine, liquid chromatography–electrospray mass spectrometry / MALDI-MS", "result": "efficiently metabolized"}, {"measurement": "major fluorescently labeled species in urine", "setting": "[4]; urine, matrix-assisted laser desorption/ionization mass spectrometry", "result": "cysteinamide-Cy5"}]}]}
